Laboratory results from PMC3821033 (FEBS Open Bio, 2013).
Values belong to the compound of their own block, whether it stands above or below them.

Key:
Assay type in all cases: biochemical
[1] = biological target: T1, FNI (Lactococcus cremoris, UniProt A2RID7); test: 1H NMR of product after […] h; conditions: 5 mM MgCl2, 10 μM FMN, 5 mM NADH, 2 mM DTT, pH 7.0, 30 °C
T1 sequence (A2RID7 1-349): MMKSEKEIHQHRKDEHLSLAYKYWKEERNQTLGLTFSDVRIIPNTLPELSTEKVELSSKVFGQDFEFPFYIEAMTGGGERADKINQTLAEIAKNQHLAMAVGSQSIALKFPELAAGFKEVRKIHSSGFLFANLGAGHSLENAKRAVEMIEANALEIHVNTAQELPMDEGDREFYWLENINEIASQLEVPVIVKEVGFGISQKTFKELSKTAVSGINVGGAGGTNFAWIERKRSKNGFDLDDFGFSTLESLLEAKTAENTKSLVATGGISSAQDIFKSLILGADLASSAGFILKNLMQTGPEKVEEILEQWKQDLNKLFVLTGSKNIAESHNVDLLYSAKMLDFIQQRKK

[2] = biological target: T2, LDHA (Lactococcus cremoris, UniProt A2RKA4); test: inhibition of NADH-coupled activity; conditions: inhibitor; both reaction directions; 1 mM FBP, pH 7.0, 30 °C
T2 sequence (A2RKA4 1-325): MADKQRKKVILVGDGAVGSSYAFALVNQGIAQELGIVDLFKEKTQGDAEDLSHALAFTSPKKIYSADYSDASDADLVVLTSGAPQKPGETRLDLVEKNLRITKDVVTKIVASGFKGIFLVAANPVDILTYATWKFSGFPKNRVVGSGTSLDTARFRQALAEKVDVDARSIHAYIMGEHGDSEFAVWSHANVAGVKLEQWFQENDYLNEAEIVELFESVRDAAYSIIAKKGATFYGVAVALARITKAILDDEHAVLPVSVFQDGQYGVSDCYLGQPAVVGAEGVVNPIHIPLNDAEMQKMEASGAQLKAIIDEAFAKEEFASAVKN

[3] = biological target: T2, LDHA; test: inhibition of NADH-coupled activity; conditions: read-out: % remaining rate at 8 mM
[4] = biological target: T2, LDHA; test: activation of NADH-coupled activity; conditions: 200 µM, allosteric activator, Tris-maleate pH 7.0, 30 °C
Procedure, shortened: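 Recombinant His-tagged LDHA from L. lactis MG1363, expressed in E. coli Transetta (DE3) (0.5 mM IPTG, 30 °C, 4 h) and purified on Ni-NTA with imidazole elution. Pyruvate reduction was followed spectrophotometrically as the decrease in NADH absorbance at 340 or 380 nm, at 30 °C in 100 mM Tris–maleate pH 7.0, with about 40–200 ng/ml enzyme; 1 unit = 1 μmol/min.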

Compound: C=C(C)CCOP(=O)(O)OP(=O)(O)O [IPP]
1H NMR of product after 15 h [1]: conversion of IPP to dimethylallyl diphosphate was observed

Compound: Nc1ncnc2c1ncn2[C@@H]1O[C@H](COP(=O)(O)OP(=O)(O)O)[C@@H](O)[C@H]1O [ADP]
inhibition of NADH-coupled activity [2]: ADP was shown to be a more severe inhibitor

Compound: CC(C)=CCOP(=O)(O)OP(=O)(O)O [dimethylallyl diphosphate]
1H NMR of product after 15 h [1]: appearance of signals for dimethylallyl diphosphate

remaining activity at 8000 µM [3]: > 80%
Compound: Nc1ncnc2c1ncn2[C@@H]1O[C@H](COP(=O)(O)OP(=O)(O)OP(=O)(O)O)[C@@H](O)[C@H]1O [ATP]

Pyruvate reduction (%) [4]: 66 ± 4.7%
Compound: O=P(O)(O)OC[C@H]1OC(O)(COP(=O)(O)O)[C@@H](O)[C@@H]1O (some centres unmarked) [FBP]
